Data: ChEMBL document CHEMBL3046112, “Comparative study of antimicrobial peptides to control citrus postharvest decay caused by Penicillium digitatum” (J Agric Food Chem, 2007)
≈ marks a conversion by molar mass, not a printed value. Calls of active or inactive are those of the source. No cut-off for these calls is given here.

What was measured:
Penicillium digitatum [1] = test: Fungicidal activity against Penicillium digitatum PHI-26 conidia assessed as reduction in conidia viability at 4 uM incubated for 16 hr by colony count assay relative to untreated control; assay type: functional
Summary of the method: (§1)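 P. digitatum conidia (10^4 mL-1) were incubated with peptide (for example 4, 16 or 64 µM) in sterile distilled water for 16 h at room temperature, in triplicate. Samples were then serially diluted and spread on peptide-free PDA to count CFU. Results are given as mean CFU mL-1 ± SD compared with a no-peptide control.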

Penicillium digitatum [2] = test: Antimicrobial activity against Penicillium digitatum PHI-26 assessed as inhibition of orange postharvest decay progression progression at 4 uM pre-incubated with fungus for 16 hr measured 7 days post fungal inoculation by orange fruit decay assay; assay type: functional, organism-based
Summary of the method: (§2)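 Orange fruit inoculation (Navelina, Navelate or Lanelate). Each fruit was wounded about 3 mm deep at four equatorial sites. 5 µL of inoculum (10^4 conidia mL-1 with peptide in water, preincubated 16 h at room temperature) went into each wound. Peptide was tested at 32 µM, from 4 to 64 µM, or from 1 to 4 µM. Fruit was held at 20 °C and 90% RH. Infected wounds were scored at 3, 5 and 7 dpi. Three replicas of five fruits each; Tukey mean separation.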

Penicillium digitatum [3] = test: Fungicidal activity against Penicillium digitatum PHI-26 conidia assessed as inhibition of conidia viability incubated for 16 hr by colony count assay; assay type: functional, organism-based; summary of the method: as §1
[4] = Toxicity in Homo sapiens (human) RBCs assessed as hemolytic activity; assay type: cell-based; conditions: erythrocyte
Penicillium digitatum [5] = test: Antimicrobial activity against Penicillium digitatum PHI-26 assessed as inhibition of orange postharvest decay progression at 32 uM pre-incubated with fungal conidia for 16 hr by orange fruit decay assay; assay type: functional, organism-based; summary of the method: as §2
[6] = Toxicity in Homo sapiens (human) RBCs assessed as hemolytic activity at 100 uM; assay type: cell-based; conditions: erythrocyte
Saccharomyces cerevisiae = test: Antimicrobial activity against Saccharomyces cerevisiae FY1679 assessed as microbial growth inhibition after 4 days by microtiter plate assay; assay type: functional; conditions: FY1679, 96 h
Summary of the method: (§3)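 Microtiter dose–response assay, as previously described. Peptide stocks were 1 mM in 5 mM MOPS pH 7. P. digitatum conidia came from 7–10-day PDA cultures grown at 24 °C and were counted with a hematocytometer. Yeast (YPD, 30 °C) and E. coli (LB, 37 °C) were grown to stationary phase and diluted. Growth was read as OD492 in triplicate. MIC: lowest concentration with no growth after 4 days in all independent experiments, each repeated at least three times.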

Penicillium digitatum [7] = test: Antimicrobial activity against Penicillium digitatum PHI-26 assessed as microbial growth inhibition after 4 days by microtiter plate assay; assay type: functional; summary of the method: as §3
Escherichia coli = test: Antimicrobial activity against Escherichia coli DH5[alpha] assessed as microbial growth inhibition after 4 days by microtiter plate assay; assay type: functional; conditions: 96 h; summary of the method: as §3
Penicillium digitatum [8] = test: Antimicrobial activity against Penicillium digitatum PHI-26 assessed as inhibition of orange postharvest decay progression progression at 32 uM measured 7 days post fungal inoculation by orange fruit decay assay; assay type: functional, organism-based
Summary of the method: (§4)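 Navelina sweet oranges were wounded about 3 mm deep at four equatorial sites. Each wound received 5 µL of 10^4 conidia mL-1 of PHI-26 mixed with peptide in water, inoculated either at once or after 16 h at room temperature. There were three replicas of five fruits, held at 20 °C and 90% RH. Infected wounds were scored at 3, 5 and 7 dpi as mean % ± SD, with Tukey separation.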

Penicillium digitatum [9] = test: Antimicrobial activity against Penicillium digitatum PHI-26 assessed as inhibition of orange postharvest decay progression at 32 uM by orange fruit decay assay; assay type: functional, organism-based; summary of the method: as §4
Penicillium digitatum [10] = test: Antimicrobial activity against Penicillium digitatum PHI-26 assessed as inhibition of orange postharvest decay progression progression at 2 uM pre-incubated with fungus for 16 hr measured 7 days post fungal inoculation by orange fruit decay assay; assay type: functional; summary of the method: as §2

| Compound | inhibition (Penicillium digitatum [1]) | inhibition (Penicillium digitatum [2]) | inhibition (Penicillium digitatum [3]) | fold change (FC) (Penicillium digitatum [1]) | Activity [4] | inhibition (Penicillium digitatum [5]) | Activity [6] | MIC (Saccharomyces cerevisiae) [µM] | MIC (Penicillium digitatum [7]; PHI-26, 96 h) [µM] | MIC (Escherichia coli) [µM] | inhibition (Penicillium digitatum [8]) | inhibition (Penicillium digitatum [9]) | inhibition at 2 µM (Penicillium digitatum [10]) [%] | MIC (Penicillium digitatum [7]) |
| --- | --- | --- | --- | --- | --- | --- | --- | --- | --- | --- | --- | --- | --- | --- |
| CC[C@H](C)[C@H](NC(C)=O)C(=O)N[C@@H](CC(C)C)C(=O)N1CCC[C@H]1C(=O)N[C@@H](Cc1c[nH]c2ccccc12)C(=O)N[C@@H](CCCCN)C(=O)N[C@@H](Cc1c[nH]c2ccccc12)C(=O)N1CCC[C@H]1C(=O)N[C@@H](Cc1c[nH]c2ccccc12)C(=O)N[C@@H](Cc1c[nH]c2ccccc12)C(=O)N1CCC[C@H]1C(=O)N[C@@H](Cc1c[nH]c2ccccc12)C(=O)N[C@@H](CCCNC(=N)N)C(=O)N[C@@H](CCCNC(=N)N)C(N)=O [Indolicidin] | Active | Active | Active |  |  |  |  |  |  |  |  |  |  |  |
| CC(=O)N[C@@H](CCCNC(=N)N)C(=O)N[C@@H](CCCNC(=N)N)C(=O)N[C@@H](CCCCN)C(=O)N[C@@H](CCCCN)C(=O)N[C@@H](Cc1c[nH]c2ccccc12)C(=O)N[C@@H](Cc1ccccc1)C(=O)N[C@@H](Cc1c[nH]c2ccccc12)C(N)=O |  | Active | Active | 2 | Non-toxic | Active | Non-toxic | 16 (≈ 18.4 µg/mL) | 4 (≈ 4.59 µg/mL) | 8 (≈ 9.18 µg/mL) |  |  |  |  |
| CC[C@H](C)[C@H](NC(=O)CN)C(=O)NCC(=O)N[C@@H](C)C(=O)N[C@H](C(=O)N[C@@H](CC(C)C)C(=O)N[C@@H](CCCCN)C(=O)N[C@H](C(=O)N[C@@H](CC(C)C)C(=O)N[C@H](C(=O)N[C@H](C(=O)NCC(=O)N[C@@H](CC(C)C)C(=O)N1CCC[C@H]1C(=O)N[C@@H](C)C(=O)N[C@@H](CC(C)C)C(=O)N[C@H](C(=O)N[C@@H](CO)C(=O)N[C@@H](Cc1c[nH]c2ccccc12)C(=O)N[C@H](C(=O)N[C@@H](CCCCN)C(=O)N[C@@H](CCCNC(=N)N)C(=O)N[C@@H](CCCCN)C(=O)N[C@@H](CCCNC(=N)N)C(=O)N[C@@H](CCC(N)=O)C(=O)N[C@@H](CCC(N)=O)C(N)=O)[C@@H](C)CC)[C@@H](C)CC)[C@@H](C)O)[C@@H](C)O)C(C)C)C(C)C [MELITTIN] | inactive | inactive | inactive |  | Toxic | inactive |  | 16 (≈ 45.5 µg/mL) | 2 (≈ 5.69 µg/mL) |  | Active | inactive |  |  |
| CC[C@H](C)[C@H](NC(=O)[C@H](CCCCN)NC(=O)[C@H](CCCCN)NC(=O)[C@H](Cc1ccccc1)NC(=O)[C@H](CC(C)C)NC(=O)[C@H](CCCCN)NC(=O)[C@@H](N)CCCCN)C(=O)N[C@@H](CC(C)C)C(=O)N[C@@H](CCCCN)C(=O)N[C@H](C(=O)N[C@@H](CC(C)C)C(N)=O)C(C)C [KKLFKKILKVL-NH2] | Active |  | Active |  | Toxic |  |  | 16 (≈ 21.7 µg/mL) | 4 (≈ 5.43 µg/mL) | 4 (≈ 5.43 µg/mL) |  |  |  |  |
| Ac-RKKWFW-NH2 |  |  | Active | 2 | Non-toxic | Active | Non-toxic | 32 | 4 | 32 |  |  |  |  |
| Ac-RFWWFRRR-NH2 |  | Active | Active | 2 |  | Active | Non-toxic | 32 | 4 | 8 |  | Active |  |  |
| CC(=O)N[C@@H](Cc1cnc[nH]1)C(=O)N[C@@H](CCCNC(=N)N)C(=O)N[C@@H](CCCCN)C(=O)N[C@@H](CCCCN)C(=O)N[C@@H](Cc1c[nH]c2ccccc12)C(=O)N[C@@H](Cc1ccccc1)C(=O)N[C@@H](Cc1c[nH]c2ccccc12)C(N)=O |  | Active | Active | 2 | Non-toxic | Active | Non-toxic | 16 (≈ 18.1 µg/mL) | 4 (≈ 4.51 µg/mL) | 16 (≈ 18.1 µg/mL) |  |  | > 50 |  |
| CC[C@H](C)[C@H](NC(=O)[C@H](CCCCN)NC(=O)[C@H](CCCCN)NC(=O)[C@H](Cc1ccccc1)NC(=O)[C@H](CC(C)C)NC(=O)[C@H](CCCCN)NC(=O)[C@@H](N)CCCCN)C(=O)N[C@@H](CC(C)C)C(=O)N[C@@H](CCCCN)C(=O)N[C@@H](Cc1ccccc1)C(=O)N[C@@H](CC(C)C)C(N)=O [KKLFKKILKFL-NH2] | Active |  | Active |  | Toxic |  |  | 16 (≈ 22.5 µg/mL) | 4 (≈ 5.62 µg/mL) | 4 (≈ 5.62 µg/mL) |  |  |  |  |
| CC(=O)N[C@H](CCCNC(=N)N)C(=O)N[C@H](CCCNC(=N)N)C(=O)N[C@H](CCCCN)C(=O)N[C@H](CCCCN)C(=O)N[C@H](Cc1c[nH]c2ccccc12)C(=O)N[C@H](Cc1ccccc1)C(=O)N[C@H](Cc1c[nH]c2ccccc12)C(N)=O |  |  |  |  |  |  |  |  |  |  |  |  |  | Active |
| CC(=O)N[C@H](Cc1cnc[nH]1)C(=O)N[C@H](CCCNC(=N)N)C(=O)N[C@H](CCCCN)C(=O)N[C@H](CCCCN)C(=O)N[C@H](Cc1c[nH]c2ccccc12)C(=O)N[C@H](Cc1ccccc1)C(=O)N[C@H](Cc1c[nH]c2ccccc12)C(N)=O |  |  |  |  |  |  |  |  |  |  |  |  |  | Active |
